FXN GAA850 act: FXN promoter activators, primary screen, cell-based, luciferase luminescence, HEK293 lucGAA850; HEK293 lucGAA850 FXN promoter luciferase reporter, 24 h; percent of 10 µM SAHA response; activation, % at 6 µM; 360,000 tested, 0.56% active;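 active means activation above the average of all compounds screened plus 3 SD, cutoff fixed separately per campaign, cut at about 7.5% in these data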
Neddyl block: inhibitors of cullin neddylation, primary screen, biochemical, TR-FRET, uHTS, NAE and Ubc12; NEDD8-conjugating enzyme Ubc12 (Homo sapiens) + NEDD8-activating enzyme E1 regulatory …; inhibition, % at 25 µM; 360,000 tested, 0.58% active; in the data active means inhibition above about 36%
HIF act: HIF pathway transcriptional activators, primary screen, cell-based, U2OS HRE-luciferase, luminescence; U2OS HRE-luciferase reporter; normalized: DMSO 0%, desferrioxamine 100%; activation, % at 7.5 µM (by protocol); 300,000 tested, 0.32% active; AID 1910, 2009;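 active means mean activation of at least 10% of the iron chelator positive control signal, with at least half of replicates also reaching 10%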
Calb FLC: C. albicans growth inhibition with fluconazole, primary screen, CaCi-2 strain, Alamar Blue fluorescence; C. albicans CaCi-2 + fluconazole, 48 h; growth inhibition, % (test concentration not listed); 300,000 tested, 0.57% active; AID 1979, 2009;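 active means growth inhibition above about 58% in most replicates, limit read from the data, passing the limit was not always enough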;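 further: all wells also contain fluconazole at 8 µg/ml as a sub-toxic cotreatment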
proCasp7 act: procaspase-7 activators, primary screen, counter-screen for procaspase-3 activator project, biochemical, absorbance, HTS, human; activation, % at 8.5 µM; recombinant procaspase-7, Ac-DEVD-pNA absorbance 405 nm; D23A/D198A/D206A triple mutant, cannot self-cleave; scale: DMSO 0, 5 µM enzyme 100; Caspase-7 (Homo sapiens), P55210; AID 463210, 2010; 330,000 tested, 0.093% active;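 active means percent activation above the screen-wide mean plus 3 SD, cut at about 25% in these data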
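signal = Epi-absorbance of released pNA at 405 nm, two timepoints | assay system = Uncleavable procaspase-7 mutant enzyme | reagent = Ac-DEVD-pNA substrate, 400 µM as added | times = 1 h enzyme–compound preincubation and 2 h substrate reaction, both 25 °C | benchmarks = low DMSO alone, high DMSO plus 5 µM PC-7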
procasp3 activ: activators of human procaspase-3 D3A mutant, primary screen, biochemical, absorbance, PC-3 D3A mutant, single concentration; recombinant procaspase-3 D3A, Ac-DEVD-pNA absorbance 405 nm; AID 463141, 2010; Caspase-3 (Homo sapiens), P42574; 330,000 tested, 0.11% active; activation, % at 8.5 µM;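 active means activation above the mean of all tested compounds plus 3 SD, cut at about 21% in these data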
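Assay system – Procaspase-3 D3A mutant, all three cleavage aspartates alanine · Controls – DMSO-only low control, 5 µM PC-3 D3A high control · Schedule – 1 h compound preincubation, 2 h substrate hydrolysis at 25 °C · Signal – 405 nm absorbance of p-nitroaniline, reads at 0 and 120 min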
Neddyl conf: blockade of NEDD8 conjugation to cullin – biochemical, TR-FRET, single concentration, confirmation; shares compounds with Neddyl block; TR-FRET cullin neddylation biochemical assay; calls only at 25 µM; 1,800 tested, 13% active; AID 652217, 2013; in the data active means inhibition above about 40%;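 further: neddylation substrate is the cullin 1 ring ligase complex with SKP2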
Hits are given with their value. This is a sample that favours compounds with a hit; in the whole collection about 1.9% have one here.

Results for CN1CCN(C(=O)c2cccc3c(-c4ccc(F)c(F)c4)coc23)CC1 ?
FXN GAA850 act: inactive; Neddyl block: inactive

What do the screens show for `COc1c(C)cc(C(=O)C2CCCN(C(=O)c3cc(C4CC4)[nH]n3)C2)cc1C` (stereo not drawn)?
FXN GAA850 act: inactive; Neddyl block: inactive; HIF act: inactive; Calb FLC: inactive; proCasp7 act: inactive; procasp3 activ: inactive

How did CCC(=O)N1N=C(c2cccs2)CC1c1ccc(C)cc1 (stereo not drawn) do in these assays?
FXN GAA850 act: inactive; Neddyl block: 52; HIF act: inactive; Calb FLC: inactive; proCasp7 act: inactive; procasp3 activ: inactive

What do the screens show for `CCOc1ccc2[nH]c(=O)c(CN(CCCN3CCOCC3)Cc3nnnn3Cc3ccc(OC)cc3)cc2c1`?
FXN GAA850 act: inactive; Neddyl block: 39; HIF act: inactive; Calb FLC: inconclusive; proCasp7 act: inactive; procasp3 activ: inactive; Neddyl conf: inactive

How did CC1(Oc2cccc(C#N)c2)CCN(Cc2csc3ccccc23)C1 (stereo not drawn) do in these assays?
FXN GAA850 act: inactive; Neddyl block: inactive

Results for C[C@H]1CNC(=O)c2c(C(=O)N[C@@H](Cc3c[nH]c4ccccc34)C(=O)OC(C)(C)C)ncn21 ?
FXN GAA850 act: inactive; Neddyl block: inactive

Results for Cc1cccc(S(=O)(=O)N[C@@H]2CC[C@@H](CCNS(=O)(=O)c3ccccc3F)O[C@@H]2CO)c1 ?
Neddyl block: inactive

Results for Cc1ccc(NC(=O)CSCC(=O)N(CCC(C)C)c2c(N)n(Cc3ccccc3)c(=O)[nH]c2=O)cc1 ?
FXN GAA850 act: inactive; Neddyl block: inactive

Results for Cc1ccsc1/C=N/Nc1nc(Cl)c(Cl)cc1Cl ?
FXN GAA850 act: inactive; Neddyl block: 39; HIF act: inactive; Calb FLC: inactive; proCasp7 act: inactive; procasp3 activ: inactive; Neddyl conf: inactive

What do the screens show for `CN(C)C(=O)COc1ncnc2sc(-c3ccccc3)cc12`?
FXN GAA850 act: inactive; Neddyl block: inactive; HIF act: inactive; Calb FLC: inactive; proCasp7 act: inactive; procasp3 activ: inactive

How did NS(=O)(=O)c1ccc(-c2ccc(/C=N/Nc3ccc(C(=O)O)cc3)o2)cc1 do in these assays?
FXN GAA850 act: inactive; Neddyl block: 43.2; HIF act: inactive; Calb FLC: inactive; proCasp7 act: inactive; procasp3 activ: inactive; Neddyl conf: inactive

How did CCCn1c(C)cc(/C=C(\C#N)C(=O)OCC(=O)Nc2cccc(OC)c2)c1C do in these assays?
FXN GAA850 act: inactive; Neddyl block: inactive; HIF act: inactive; Calb FLC: inactive; proCasp7 act: inactive; procasp3 activ: inactive

How did N#C/C(=C\c1cccs1)C(=O)NCc1ccccc1 do in these assays?
FXN GAA850 act: inactive; Neddyl block: inactive; HIF act: inactive; Calb FLC: inactive; proCasp7 act: inactive; procasp3 activ: inactive

Results for CCOc1ccc(-c2cc(C(=O)N/N=C(\C)c3cccnc3)c3ccccc3n2)c(OCC)c1 ?
FXN GAA850 act: inactive; Neddyl block: 52; HIF act: inactive; Calb FLC: inactive; Neddyl conf: inactive

Source: PubChem (several laboratories)
